From ChEMBL document CHEMBL1146375, “Synthetic studies on novel benzimidazolopeptides with antimicrobial, cytotoxic and anthelmintic potential” (2007)
In brackets after ≈: the same amount, converted by molar mass.

Columns and labels:
Eudrilus [1] = assay: Anthelmintic activity against Eudrilus sp. assessed as mean paralyzing time; assay type: functional
Method in brief: (§1)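 Earthworms exposed to test suspensions at 2 mg mL^-1 (0.2% w/v), made by triturating compound with Tween 80 (0.5%) and distilled water, then mechanically stirred 30 min. Mebendazole suspension prepared alike as reference. Paralysis and death times recorded; death confirmed by no movement in 50 °C water. Means from triplicate sets.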

Staphylococcus aureus [2] = assay: Antibacterial activity against Staphylococcus aureus NCIM 2079 after 18 hrs by tube dilution method; assay type: functional; details: NCIM 2079, 18 h
Method in brief: (§2)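 Tube dilution MIC. Stock diluted in sterile broth to seven concentrations from 200 to 3.1 […]. Each tube inoculated with one loopful of test bacterium and incubated 18 h at 37 °C. MIC read from presence or absence of growth.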

Pontoscolex corethrurus [3] = assay: Anthelmintic activity against Pontoscolex corethrurus ICARBC 408 assessed as mean death time; assay type: functional
Method in brief: (§3)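 Earthworms exposed to test suspensions at 2 mg mL−1, prepared by triturating compound with Tween 80 (0.5%) and distilled water, stirring 30 min, then diluting to 0.2% w/v. Mebendazole suspension was made the same way. Death was confirmed by moving worms into 50 °C warm water and looking for movement. Mean death time (min) taken from triplicate sets.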

Microsporum audouinii [4] = assay: Antifungal activity against Microsporum audouinii MUCC 545 after 48 hrs by tube dilution method; assay type: functional
Method in brief: (§4)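 Tube dilution MIC as for bacteria (seven concentrations, 200–3.1 […]), with DMSO in place of DMF. Tubes inoculated with fungal culture and incubated 48 h at 37 °C. MIC read from presence or absence of growth.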

Microsporum audouinii [5] = assay: Antifungal activity against Microsporum audouinii MUCC 545 after 48 hrs by disc diffusion method; assay type: functional
Method in brief: (§5)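 Agar well diffusion on plates inoculated with spore suspension in normal saline from cultures on Sabouraud's broth. Wells punched and loaded with test samples or griseofulvin at 10 mg mL^-1, with DMSO as negative control. Incubated 48 h at 37 °C.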

Escherichia coli [6] = assay: Antibacterial activity against Escherichia coli NCIM 2065 after 18 hrs by disc diffusion method; assay type: functional
Method in brief: (§6)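 Modified Kirby-Bauer disc diffusion. Plates inoculated with spore suspension (about 6 × 10⁴ spores mL^-1). Sterile 6 mm paper discs carried test samples at 10 mg mL^-1; ciprofloxacin disc as reference, DMF disc as negative control. Plates held 18 h at 37 °C. Inhibition zone diameters (mm) averaged over triplicate sets.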

Pontoscolex corethrurus [7] = assay: Anthelmintic activity against Pontoscolex corethrurus ICARBC 408 assessed as mean paralyzing time; assay type: functional; method in brief: as §1
Bacillus subtilis [8] = assay: Antibacterial activity against Bacillus subtilis NCIM 2063 after 18 hrs by tube dilution method; assay type: functional; details: NCIM 2063, 18 h; method in brief: as §2
Staphylococcus aureus [9] = assay: Antibacterial activity against Staphylococcus aureus NCIM 2079 after 18 hrs by disc diffusion method; assay type: functional; method in brief: as §6
Eudrilus [10] = assay: Anthelmintic activity against Eudrilus sp. assessed as mean death time; assay type: functional; method in brief: as §3
Candida albicans [11] = assay: Antifungal activity against Candida albicans MUCC 29 after 48 hrs by disc diffusion method; assay type: functional; method in brief: as §5
Candida albicans [12] = assay: Antifungal activity against Candida albicans MUCC 29 after 48 hrs by tube dilution method; assay type: functional; method in brief: as §4
Aspergillus niger = assay: Antifungal activity against Aspergillus niger MUCC 177 after 48 hrs by disc diffusion method; assay type: functional; method in brief: as §5
Pseudomonas aeruginosa [13] = assay: Antibacterial activity against Pseudomonas aeruginosa NCIM 2034 after 18 hrs by disc diffusion method; assay type: functional; method in brief: as §6
Bacillus subtilis [14] = assay: Antibacterial activity against Bacillus subtilis NCIM 2063 after 18 hrs by disc diffusion method; assay type: functional; method in brief: as §6
[15] = Anthelmintic activity against Megascoplex konkanensis ICARBC 211 assessed as mean paralyzing time; assay type: functional; method in brief: as §1
Trichophyton benhamiae [16] = assay: Antifungal activity against Trichophyton mentagrophytes MUCC 665 after 48 hrs by disc diffusion method; assay type: functional, Arthroderma benhamiae; method in brief: as §5
[17] = Anthelmintic activity against Megascoplex konkanensis ICARBC 211 assessed as mean death time; assay type: functional; method in brief: as §1
Escherichia coli [18] = assay: Antibacterial activity against Escherichia coli NCIM 2065 after 18 hrs by tube dilution method; assay type: functional; details: NCIM 2065, 18 h
Pseudomonas aeruginosa [19] = assay: Antibacterial activity against Pseudomonas aeruginosa NCIM 2034 after 18 hrs by tube dilution method; assay type: functional; details: NCIM 2034, 18 h; method in brief: as §2
Trichophyton benhamiae [20] = assay: Antifungal activity against Trichophyton mentagrophytes MUCC 665 after 48 hrs by tube dilution method; assay type: functional, Arthroderma benhamiae; method in brief: as §4

SMILES	Time (Eudrilus [1]) [min]	MIC (Staphylococcus aureus [2]) [µg/mL]	Time (Pontoscolex corethrurus [3]) [min]	MIC (Microsporum audouinii [4]) [µg/mL]	inhibition zone (IZ) (Microsporum audouinii [5]) [mm]	inhibition zone (IZ) (Escherichia coli [6]) [mm]	Time (Pontoscolex corethrurus [7]) [min]	MIC (Bacillus subtilis [8]) [µg/mL]	inhibition zone (IZ) (Staphylococcus aureus [9]) [mm]	Time (Eudrilus [10]) [min]	inhibition zone (IZ) (Candida albicans [11]) [mm]	MIC (Candida albicans [12]) [µg/mL]	inhibition zone (IZ) (Aspergillus niger) [mm]	inhibition zone (IZ) (Pseudomonas aeruginosa [13]) [mm]	inhibition zone (IZ) (Bacillus subtilis [14]) [mm]	TIME [15] [h]	inhibition zone (IZ) (Trichophyton benhamiae [16]) [mm]	TIME [17] [h]	MIC (Escherichia coli [18]) [µg/mL]	MIC (Trichophyton benhamiae [20]) [µg/mL]	further results
COC(=O)CNC(=O)[C@H](Cc1ccc(O)cc1)NC(=O)[C@H](C)NC(=O)c1cc(I)c(-c2nc3cc(C)c(C)cc3[nH]2)c(I)c1	27.42	12.5 (≈ 15.2 µM)	48.24	12.5 (≈ 15.2 µM)	9	17	34.13	6 (≈ 7.29 µM)	12	45.3	15	6 (≈ 7.29 µM)	15	20	15	0.472	13	0.652	12.5 (≈ 15.2 µM)	12.5 (≈ 15.2 µM)	MIC (Pseudomonas aeruginosa [19]): 6 µg/mL (≈ 7.29 µM)
COC(=O)CNC(=O)CNC(=O)c1cc(-c2nc3ccc([N+](=O)[O-])cc3[nH]2)ccc1O	25.74	12.5 (≈ 29.2 µM)	42.45	6 (≈ 14 µM)	13	16	31.38	25 (≈ 58.5 µM)	9	36.77	18	6 (≈ 14 µM)	17	22	9	0.461	15	0.608	12.5 (≈ 29.2 µM)	6 (≈ 14 µM)	MIC (Pseudomonas aeruginosa [19]): 6 µg/mL (≈ 14 µM)
Cc1cc2nc(-c3ccc(O)c(C(=O)N[C@@H](Cc4c[nH]c5ccccc45)C(=O)N[C@@H](C)C(=O)N[C@@H](Cc4ccc(O)cc4)C(=O)O)c3)[nH]c2cc1C	13.25	12.5 (≈ 17.8 µM)	29.19	12.5 (≈ 17.8 µM)	12	18	17.02	12.5 (≈ 17.8 µM)	11	23.98	18	6 (≈ 8.54 µM)	17	22	16	0.224	15	0.377	12.5 (≈ 17.8 µM)	6 (≈ 8.54 µM)	MIC (Pseudomonas aeruginosa [19]): 6 µg/mL (≈ 8.54 µM)
COC(=O)[C@H](Cc1ccc(O)cc1)NC(=O)[C@H](C)NC(=O)[C@H](Cc1c[nH]c2ccccc12)NC(=O)c1cc(-c2nc3cc(C)c(C)cc3[nH]2)ccc1O	13.41	12.5 (≈ 17.4 µM)	29.34	12.5 (≈ 17.4 µM)	11	16	17.6	12.5 (≈ 17.4 µM)	10	24.07	17	6 (≈ 8.37 µM)	16	21	13	0.228	14	0.379	12.5 (≈ 17.4 µM)	6 (≈ 8.37 µM)	MIC (Pseudomonas aeruginosa [19]): 6 µg/mL (≈ 8.37 µM)
COC1=CC(=O)C[C@@H](C)[C@]12Oc1c(Cl)c(OC)cc(OC)c1C2=O [GRISEOFULVIN]				6 (≈ 17 µM)	17						20	6 (≈ 17 µM)	18				20			6 (≈ 17 µM)	
COC(=O)[C@H](Cc1cnc[nH]1)NC(=O)c1cc(I)c(-c2nc3cc(C)c(C)cc3[nH]2)c(I)c1	34.34	12.5 (≈ 18.7 µM)	47.82	25 (≈ 37.4 µM)	11	18	34.14	6 (≈ 8.97 µM)	12	46.3	18	6 (≈ 8.97 µM)	14	24	16	0.488	12	0.758	12.5 (≈ 18.7 µM)	12.5 (≈ 18.7 µM)	MIC (Pseudomonas aeruginosa [19]): 6 µg/mL (≈ 8.97 µM)
